On the set-up of data set [1]: species or system rats. The note with it: rat, in vivo.
Data set [2] is described as follows: Optical characterization of the ELP phase diagram. The data set is classed as physicochemical. The conditions noted are these: for Tt (observed transition temperature): 25 μM in PBS, turbidity at 350 nm, ramp 1 °C min−1, maximum first derivative of the curve; for slope of transition temperature vs log10 concentration / y-intercept of transition temperature vs log10 concentration: log-linear regression of Tt vs concentration, 5–100 μM in PBS, mean [95% CI]; for temperature of phase separation (Figure 2 legend, approximate): optical density as a function of temperature and concentration; for Property at 37 °C: state of the protein polymer at 37 °C (soluble / nanoparticle / coacervate). An outline of the steps:
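Turbidity (350 nm) of protein polymer solutions in PBS was recorded as a function of temperature across several concentrations. Tt was the maximum of the first derivative of the curve. Observed Tt was reported at 25 μM. Slope and intercept came from log-linear regression, Tt = m Log₁₀[C_ELP] + b. Mean [95% CI].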

A short description of data set [3]: Dynamic light scattering: hydrodynamic radius and polydispersity. The data set is classed as physicochemical. The conditions noted are these: DLS; for nanoassembly by dynamic light scattering: below the transition temperature; for hydrodynamic radius at 37 °C: filtered through 0.2 μm cellulose acetate; for hydrodynamic radius retained below the transition temperature: 25 μM in PBS (Discussion); for temperature up to which the nanoparticles are stable: 4 to 60 °C in 1 °C increments. An outline of the steps: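 Test protein polymers at 25 μM in PBS, passed through 0.2 μm cellulose acetate filters, spun at 4 °C, 1200 rpm to clear air bubbles, and overlaid with mineral oil against evaporation. Hydrodynamic radius and polydispersity were read on a DLS plate reader from 4 to 60 °C in 1 °C steps.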

Data set [4] is described as follows: Negative and cryogenic transmission electron microscopy of nanoparticles. The data set is classed as physicochemical. The conditions noted are these: average ± 95% confidence interval. An outline of the steps:
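Samples at 25 μM, unfiltered or 0.2 μm filtered. Negative TEM used carbon-coated copper grids, excess wicked off, 2 wt% aqueous uranyl acetate stain, 100 kV. Cryo-TEM used plasma-treated lacey carbon grids plunged into liquid-nitrogen-cooled ethane, 80 kV. Sizes were averaged over three fields (>50 particles/image TEM; 20 cryo-TEM). Bilayer thickness was taken at three points per vesicle circumference. Mean ± 95% CI.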

“And” between values parts separate entries of the source, which are not always exact repeats. Identical values can stand only once.

Experimental findings from publication PMC4327866 (Journal of controlled release : official journal of the …, 2014) are described below.

As for “Met-Asp-Trp-Phe-Lys-Ala-Phe-Tyr-Asp-Lys-Val-Ala-Glu-Lys-Phe-Lys-Glu-Ala-Phe-Leu-FITC [Free L4F, reference compound]”, in data set [1], the “Plasma clearance, CLp” value came to 0.12 mL/min and the “Volume of distribution, V0” value was found to be 12 mL.

Turning to G(VPGVG VPGAG VPGAG)64Y [V2A192], in data set [2], the “Tt (observed transition temperature)” value stood at 47.2 °C, the “slope of transition temperature vs log10 concentration” value (“slope … vs log10 concentration” below) was −5.8 °C/log10(μM) and the “y-intercept of transition temperature vs log10 concentration” value (“y-intercept … vs log10 concentration” for short) was determined as 55.9 °C. Further, in data set [2] (PBS), the “temperature of phase separation (Figure 2 legend, approximate)” value was “around 47 °C” and the “Property at 37 °C” value is listed as “soluble”. Further, the “nanoassembly by dynamic light scattering” value in data set [3] (25 μM in PBS) is “do not exhibit any signs of nanoassembly”. Moreover, the “hydrodynamic radius at 37 °C” value in data set [3] (25 μM in PBS, 37 °C) was found to be 5 nm.

G(VPGAG)192Y [A192]: in data set [2], the “Tt (observed transition temperature)” value is 61.9 °C, the “slope … vs log10 concentration” value was −9.2 °C/log10(μM) and the “y-intercept … vs log10 concentration” value was found to be 74.9 °C. Besides, in data set [2] (PBS), the “temperature of phase separation (Figure 2 legend, approximate)” value was around 60 °C and the “Property at 37 °C” value is recorded as “soluble”. The “nanoassembly by dynamic light scattering” value in data set [3] (25 μM in PBS) is recorded as “do not exhibit any signs of nanoassembly”. The “hydrodynamic radius at 37 °C” value in data set [3] (25 μM in PBS, 37 °C) was 5 nm.

Regarding “MDWFKAFYDKVAEKFKEAFGLVPRGS G(VPGVG VPGAG VPGAG)64Y [L4F-V2A192]”, in data set [2], the “Tt (observed transition temperature)” value was found to be 34.3 °C, the “slope … vs log10 concentration” value is −1.3 °C/log10(μM) and the “y-intercept … vs log10 concentration” value worked out at 36.2 °C. In data set [2] (PBS), the “temperature of phase separation (Figure 2 legend, approximate)” value is “about 34 °C”. Moreover, in data set [3], the “hydrodynamic radius retained below the transition temperature” value turned out to be 42 nm. Further, in data set [3] (25 μM in PBS), the “temperature up to which the nanoparticles are stable” value worked out at 34 °C and the “nanoassembly by dynamic light scattering” value is “form nanoparticles”. For the same substance, in data set [3] (25 μM in PBS, 37 °C), the “hydrodynamic radius at 37 °C” value was 42 nm and ~50 nm.

For “MDWFKAFYDKVAEKFKEAFGLVPRGS G(VPGAG)192Y [L4F-A192]”, in data set [2], the “Tt (observed transition temperature)” value came out at 45.8 °C, the “slope … vs log10 concentration” value was −2.6 °C/log10(μM) and the “y-intercept … vs log10 concentration” value worked out at 49.6 °C. Besides, in data set [2] (at 25 μM), the “depression of transition temperature below the parent ELP” value came to 14 °C. Also, the “temperature of phase separation / transition temperature” value in data set [2] (at 25 μM, optical density, PBS) was “above 47 °C”. The “Property at 37 °C” value in data set [2] (PBS) is recorded as “nanoparticle”. Further, the “hydrodynamic radius retained below the transition temperature” value in data set [3] is listed as 50 nm. Moreover, in data set [3] (25 μM in PBS), the “temperature up to which the nanoparticles are stable” value was found to be 46 °C and the “nanoassembly by dynamic light scattering” value was “form nanoparticles”. For the same substance, in data set [3] (25 μM in PBS, 37 °C), the polydispersity amounted to 9 nm; the “hydrodynamic radius at 37 °C” value is 50 nm and ~50 nm. The “nanoparticle radius, negative TEM, unfiltered” value in data set [4] (25 μM, 2 % uranyl acetate stain, unfiltered) is reported as 41 ± 16 nm. Moreover, in data set [4] (25 μM, filtered through 0.2 μm), the “vesicle radius, cryo-TEM, filtered” value is 43 ± 17 nm and 43 nm. Moreover, the “vesicle radius, cryo-TEM, unfiltered” value in data set [4] (25 μM, unfiltered) is 36 ± 13 nm. In data set [4] (0.2 um filtered, n = 8), the “membrane thickness, cryo-TEM, filtered” value was 6.8 ± 0.7 nm and 6.8 nm. Moreover, the “membrane (wall) thickness, cryo-TEM, unfiltered” value in data set [4] (unfiltered, n = 18) was 8.4 ± 1.3 nm and 8.4 nm. Also, in data set [1], the “Plasma clearance, CLp” value worked out at 0.37 mL/min; the “Volume of distribution, V0” value was determined as 26 mL; the “plasma half-life (approximate)” value is listed as “approximately 1 hr”; the “volume of distribution relative to free L4F peptide” value is given as “approximately twice”.
